Assay results pooled from the literature.
Protocols differ between the studies behind these lines.
PDGFRA V561D: Platelet-derived growth factor receptor alpha (PDGFRA, Homo sapiens, UniProt P16234, V561D)
PDGFRA D842V: Platelet-derived growth factor receptor alpha (PDGFRA, Homo sapiens, UniProt P16234, D842V)
PDGFRA: Platelet-derived growth factor receptor alpha (PDGFRA, Homo sapiens, UniProt P16234)

| Structure (SMILES) | target | test | conditions | endpoint | result |
| --- | --- | --- | --- | --- | --- |
| Cc1cc(NC(=O)c2cccc3cc(-c4cccc5[nH]nc(N)c45)ccc23)ccc1F | PDGFRA V561D | enzyme activity, inhibitor | 0.1 µM | activity vs control | 4% |
| Cc1ccc(NC(=O)c2ccc(C)c(C(F)(F)F)c2)cc1C#Cc1nn(C2CCC(O)CC2)c2ncnc(N)c12 (stereo not drawn) | PDGFRA D842V | enzyme activity, inhibitor | 10 µM | remaining activity | 0% |
| COc1cc(-c2cc(-c3ccc(N4CCNCC4)cc3)cnc2N)cc(OC)c1OC | PDGFRA V561D | enzyme activity, inhibitor | 1 µM | inhibition | 86% |
| CNC(=O)c1cc(Oc2ccc(NC(=O)Nc3ccc(Cl)c(C(F)(F)F)c3)cc2)ccn1 | PDGFRA D842V | enzyme activity, inhibitor | 0.3 µM | inhibition | 86% |
| Cc1cnc(NC2CCOCC2)nc1-n1cnc(C(=O)NC(CN)c2cc(F)cc(Cl)c2)c1 (stereo not drawn) | PDGFRA V561D | enzyme activity, inhibitor, radiometric | 1 µM | remaining activity | 100% |
| Cn1nc(C(=O)NCc2ccc(C(=O)O)cc2)cc1-c1ccc2[nH]ccc2c1 | PDGFRA | cell-free assay, competition with immobilised ligand | 0.1 µM | remaining binding | 100% |
| CCCOc1ccc(OC)c(F)c1C(=O)c1ccc(C(=O)N[C@@H]2CNC[C@H]2NC(=O)c2ccc3[nH]ncc3c2)cc1 | PDGFRA | enzyme activity, inhibitor | 10 µM | remaining activity | 89% |
| NS(=O)(=O)c1cc(NC(=O)Cc2ccccc2)ccc1Oc1cccc(Cl)c1 | PDGFRA | cell-free assay, competition with immobilised ligand | 1 µM | remaining binding | 80% |
| Cc1ccc(C(=O)NCc2ccsc2)cc1C#Cc1cn(C(C)C)c2ncnc(N)c12 | PDGFRA D842V | enzyme activity, inhibitor | 1 µM | activity vs control | 2% |
